Measurements from ChEMBL document CHEMBL1828568, “Novel imaging agents for β-amyloid plaque based on the N-benzoylindole core” (Bioorg Med Chem Lett, 2011).

Experiments:
[1] = Displacement of [125I]TZDM from amyloid beta (1 to 40) aggregates after 2 hrs by gamma counting
Method in brief: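 Competition binding against [125I]TZDM as radiolabeled standard, using Aβ1–40 aggregates; run in triplicate, results as mean ± SD.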

[2] = Binding affinity to amyloid beta fibrils
Method in brief: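 Competitive binding to Aβ1–40 aggregates, with [125I]TZDM as the radiolabeled reference ligand displaced by unlabeled test compound. Run in triplicate and reported as mean ± SD.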

Compound	Ki [1] [nM]	Ki [2] [nM]
O=C(/C=C/c1ccccc1)n1ccc2cc(Br)ccc21	18.9	
COc1ccc(/C=C/C(=O)n2ccc3cc(Br)ccc32)cc1	25.4	
COc1ccc2c(ccn2C(=O)/C=C/c2ccccc2)c1	68.2	
O=C(/C=C/c1ccccc1)n1ccc2cc(O)ccc21	21.6	
COc1ccc(/C=C/C(=O)n2ccc3cc(F)ccc32)cc1	32.4	
O=C(/C=C/c1ccccc1)n1ccc2cc(Cl)ccc21	36.4	
COc1ccc(/C=C/C(=O)n2ccc3cc(OC)ccc32)cc1	60.8	
COc1ccc(/C=C/C(=O)n2ccc3cc(C)ccc32)cc1	103	
Cc1ccc2c(ccn2C(=O)/C=C/c2ccccc2)c1	128	
COc1ccc2cc([C@H](C)C(=O)O)ccc2c1 [NAPROXEN]		5.7
